# Measurements pooled from the literature.
# Each line is one published result; the experiments were not run side by side. pIC50: −log10 of the molar value.
# Organism: Mycobacterium tuberculosis
# Read-out: microbial growth
SMILES,method,strain,concentration,time,pH,quantity,result
COc1cccc2c1C(=O)c1c(O)c3c(c(O)c1C2=O)C[C@@](O)(C(C)=O)C[C@@H]3O[C@H]1C[C@H](N)[C@H](O)[C@H](C)O1,resazurin,H37RV,,,,MIC,1.25 µM
CCOC(=O)c1c(NC(=O)c2c(F)c(F)c(F)c(F)c2F)sc2c1CCN(CC)C2,resazurin,H37RV,,,,pIC50,6.19
Cc1cc2nc(C(=O)N(C)C)cc(-c3ccccc3Cl)c2c(C)c1-c1ccncc1,,H37RV,,,,MIC90,20 µM
CO[C@H]1/C=C/O[C@@]2(C)Oc3c(C)c(O)c4c(O)c(c(/C=N/N5CCN(C)CC5)c(O)c4c3C2=O)NC(=O)/C(C)=C\C=C\[C@H](C)[C@H](O)[C@@H](C)[C@@H](O)[C@@H](C)[C@H](OC(C)=O)[C@@H]1C,resazurin,ATCC27294 H37RV,,7 days,,MIC,0.06 µg/mL
Nc1sc2c(c1C(=O)NC13CC4CC(CC(C4)C1)C3)CCCC2,resazurin,H37RV,,,,MIC,> 300 µM
CCCCOC(=O)Nc1cc2nc(C3CCCCC3)[nH]c2cc1N1CCCC1,resazurin,H37RV,,,,MIC99,0.39 µg/mL
Cc1cccc(C)c1-c1ccnc2cc(C)c(-c3ccc(CN4CCOCC4)cc3)c(C)c12,,H37RV,,,,MIC90,5 µM
[H]/N=C(/N)N[C@H]1[C@H](O)[C@@H](O)[C@H](O[C@@H]2O[C@@H](C)[C@](O)(C=O)[C@H]2O[C@@H]2O[C@@H](CO)[C@H](O)[C@@H](O)[C@@H]2NC)[C@@H](N/C(N)=N\[H])[C@@H]1O,disc diffusion,ATCC25177,5 µg/disc,12 days,,inhibition zone,30 mm
CC(=O)[C@]1(O)Cc2c(O)c3c(c(O)c2[C@@H](O[C@H]2C[C@H](N)[C@H](O)[C@H](C)O2)C1)C(=O)c1ccccc1C3=O,resazurin,H37RV,,,,MIC,80 µM
CCOC(=O)c1c(NC(=O)c2c(F)c(F)c(F)c(F)c2F)sc2c1CCN(C(=O)OC(C)(C)C)C2,resazurin,H37RV,,,,MIC,< 100 µM
Cc1cc2nc(C(=O)O)cc(-c3ccccc3Cl)c2c(C)c1-c1ccncc1,,H37RV,,,,MIC90,80 µM
Nc1nc(-c2ccc(-c3ccccc3)cc2)nc2c1ncn2[C@@H]1O[C@H](COS(=O)(=O)NC(=O)c2ccccc2O)[C@@H](O)[C@H]1O,,H37RV,,,pH 6.6,MIC99,25 to 50 µM
O=C(Nc1cc2nc(C3CCCCC3)[nH]c2cc1N1CCCC1)OCc1ccccc1,resazurin,H37RV,,,,MIC99,1.56 µg/mL
Nc1sc2c(c1C(=O)O)CCN(C(=O)OCc1ccccc1)C2,resazurin,H37RV,,,,MIC,> 300 µM
Nc1nc(-c2cccc(-c3ccccc3)c2)nc2c1ncn2[C@@H]1O[C@H](COS(=O)(=O)NC(=O)c2ccccc2O)[C@@H](O)[C@H]1O,,H37RV,,,pH 6.6,MIC99,25 to 50 µM
